Test results as given in PMC4827638 (Preventive Nutrition and Food Science, 2016).
pIC50: −log10 of the molar value. Marks after values point to notes of the source that are not given here.

Experiments:
Assay type in all cases: biochemical
[1] = H2O2 radical scavenging activity; conditions: 405 nm; triplicate
Method in brief: (§1)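 Absorbance endpoint assays, read on a UV-visible spectrophotometer (H2O2 assay on a microplate reader). Percent scavenging was measured across a series of sample concentrations. IC50 was taken from a graph of inhibition percentage versus sample concentration. Triplicate analyses, reported as mean±SD.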

NO radical = conditions: nitrite scavenging effect, 520 nm; triplicate
Method in brief: as §1

superoxide = conditions: xanthine-XO method, 560 nm; triplicate
Method in brief: as §1

[2] = OH radical scavenging activity; conditions: absorbance at 520 nm; triplicate
Method in brief: as §1

tyrosinase = test: Tyrosinase inhibitory activity; conditions: L-DOPA substrate, 25°C, 2 min, pH 6.8; mean±SD
xanthine oxidase (XO) = xanthine oxidase (XO) (Bos taurus, UniProt P80457); test: XO inhibitory activity
Sequence of xanthine oxidase (XO) (P80457 whole entry): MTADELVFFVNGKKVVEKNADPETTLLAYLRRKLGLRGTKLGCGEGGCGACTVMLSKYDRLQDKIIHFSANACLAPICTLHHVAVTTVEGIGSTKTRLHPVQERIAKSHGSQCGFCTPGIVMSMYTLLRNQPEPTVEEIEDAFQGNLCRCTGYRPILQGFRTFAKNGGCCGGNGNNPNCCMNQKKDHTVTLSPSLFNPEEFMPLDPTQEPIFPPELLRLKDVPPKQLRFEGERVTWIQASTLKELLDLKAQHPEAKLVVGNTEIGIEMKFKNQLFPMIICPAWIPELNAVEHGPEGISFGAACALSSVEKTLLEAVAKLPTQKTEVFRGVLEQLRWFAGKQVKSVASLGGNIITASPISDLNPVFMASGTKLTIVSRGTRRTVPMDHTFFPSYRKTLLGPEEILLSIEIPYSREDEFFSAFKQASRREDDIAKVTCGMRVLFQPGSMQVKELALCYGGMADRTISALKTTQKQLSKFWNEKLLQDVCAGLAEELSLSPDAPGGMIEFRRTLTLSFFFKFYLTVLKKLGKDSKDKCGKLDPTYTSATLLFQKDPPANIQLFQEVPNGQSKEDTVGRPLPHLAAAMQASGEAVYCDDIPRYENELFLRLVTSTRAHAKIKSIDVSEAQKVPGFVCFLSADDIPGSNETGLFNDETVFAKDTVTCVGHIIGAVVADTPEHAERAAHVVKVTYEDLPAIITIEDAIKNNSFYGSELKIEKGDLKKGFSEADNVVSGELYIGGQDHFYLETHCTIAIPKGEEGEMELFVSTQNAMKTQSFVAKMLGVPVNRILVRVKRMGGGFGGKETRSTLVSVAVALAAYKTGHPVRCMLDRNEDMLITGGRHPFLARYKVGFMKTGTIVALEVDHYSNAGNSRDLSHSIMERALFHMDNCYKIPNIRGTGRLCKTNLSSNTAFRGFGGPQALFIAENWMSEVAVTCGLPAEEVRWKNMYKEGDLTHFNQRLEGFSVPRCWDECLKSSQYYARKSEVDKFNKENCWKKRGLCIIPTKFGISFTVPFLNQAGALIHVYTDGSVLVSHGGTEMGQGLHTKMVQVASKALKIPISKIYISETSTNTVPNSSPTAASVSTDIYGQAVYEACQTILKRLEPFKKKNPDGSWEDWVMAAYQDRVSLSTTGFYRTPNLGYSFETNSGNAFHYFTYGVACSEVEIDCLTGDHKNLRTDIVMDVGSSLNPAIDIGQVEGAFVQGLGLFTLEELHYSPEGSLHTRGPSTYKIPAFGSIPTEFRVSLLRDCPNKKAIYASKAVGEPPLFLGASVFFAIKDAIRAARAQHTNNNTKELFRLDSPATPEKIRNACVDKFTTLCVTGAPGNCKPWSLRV

COc1ccc(O)c(C(C)(C)C)c1 [BHA, butylated hydroxyanisole]
IC50 of H2O2 radical scavenging activity [1]: 22.47 µg/mL | IC50 of NO radical scavenging activity (NO radical): 40.54 µg/mL | IC50 of O2 radical scavenging activity (superoxide): 68.45 µg/mL | IC50 of OH radical scavenging activity [2]: 37.22 µg/mL

CC1=C(O)C(=O)C(C)(O)S1 (stereo not drawn) [Thiacremonone, 2,4-dihydroxy-2,5-dimethyl-thiophene-3-one]
IC50 of H2O2 radical scavenging activity [1]: 12.60 µg/mL | IC50 of NO radical scavenging activity (NO radical): 81.53 µg/mL | IC50 of O2 radical scavenging activity (superoxide): 65.05 µg/mL | IC50 Tyrosinase inhibition (tyrosinase): 101.931±2.601^a μg/mL | pIC50 (xanthine oxidase (XO)): 3.61 | IC50 of OH radical scavenging activity [2]: 92.50 µg/mL

O=C1O[C@H]([C@@H](O)CO)C(O)=C1O [ascorbic acid, Ascorbic acid]
IC50 of H2O2 radical scavenging activity [1]: 42.42 µg/mL | IC50 of NO radical scavenging activity (NO radical): 122.64 µg/mL | IC50 of O2 radical scavenging activity (superoxide): 99.43 µg/mL | IC50 of OH radical scavenging activity [2]: 104.93 µg/mL

Cc1c(C)c2c(c(C)c1O)CC[C@@](C)(CCC[C@H](C)CCC[C@H](C)CCCC(C)C)O2 [α-tocopherol]
IC50 of H2O2 radical scavenging activity [1]: 39.40 ± 0.77 µg/mL | IC50 of NO radical scavenging activity (NO radical): 15.72 ± 1.22 µg/mL | IC50 of O2 radical scavenging activity (superoxide): 84.92 ± 2.34 µg/mL | IC50 of OH radical scavenging activity [2]: 12.93 ± 1.64 µg/mL
